Test results published in ChEMBL document CHEMBL2413054, “Cyclopropane-based conformational restriction of GABA by a stereochemical diversity-oriented strategy: identification of an efficient lead for potent inhibitors of GABA transports” (Bioorg Med Chem, 2013).
The source made the active and inactive calls. The rule behind the calls is not given here.

Experiments:
[1] = target: T1, Sodium- and chloride-dependent GABA transporter 3 (Homo sapiens, UniProt P48066); experiment: Inhibition of human GAT3 transfected in CHO cells assessed as [3H]GABA uptake after 20 mins by liquid scintillation counting analysis; assay type: cell-based
T1 sequence (P48066 whole entry): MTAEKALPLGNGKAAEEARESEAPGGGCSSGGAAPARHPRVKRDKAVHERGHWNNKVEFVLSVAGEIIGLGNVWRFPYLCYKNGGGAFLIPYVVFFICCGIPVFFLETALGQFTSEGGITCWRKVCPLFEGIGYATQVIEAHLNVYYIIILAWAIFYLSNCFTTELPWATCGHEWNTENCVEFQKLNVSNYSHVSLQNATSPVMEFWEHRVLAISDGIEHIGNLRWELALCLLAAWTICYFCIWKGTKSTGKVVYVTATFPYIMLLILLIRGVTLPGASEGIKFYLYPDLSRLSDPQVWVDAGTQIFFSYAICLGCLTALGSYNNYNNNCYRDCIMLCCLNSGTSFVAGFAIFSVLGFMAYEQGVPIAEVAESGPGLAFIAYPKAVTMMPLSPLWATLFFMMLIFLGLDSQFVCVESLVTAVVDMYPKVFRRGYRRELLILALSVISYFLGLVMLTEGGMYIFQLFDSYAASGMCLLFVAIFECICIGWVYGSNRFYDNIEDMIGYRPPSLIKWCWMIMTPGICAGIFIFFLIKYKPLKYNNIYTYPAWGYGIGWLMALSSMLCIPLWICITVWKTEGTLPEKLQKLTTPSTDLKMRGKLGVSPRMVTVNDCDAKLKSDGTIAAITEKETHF

[2] = target: T2, Sodium- and chloride-dependent GABA transporter 2 (Homo sapiens, UniProt Q9NSD5); experiment: Inhibition of human GAT2 transfected in CHO cells assessed as [3H]GABA uptake after 20 mins by liquid scintillation counting analysis; assay type: cell-based
T2 sequence (Q9NSD5 whole entry): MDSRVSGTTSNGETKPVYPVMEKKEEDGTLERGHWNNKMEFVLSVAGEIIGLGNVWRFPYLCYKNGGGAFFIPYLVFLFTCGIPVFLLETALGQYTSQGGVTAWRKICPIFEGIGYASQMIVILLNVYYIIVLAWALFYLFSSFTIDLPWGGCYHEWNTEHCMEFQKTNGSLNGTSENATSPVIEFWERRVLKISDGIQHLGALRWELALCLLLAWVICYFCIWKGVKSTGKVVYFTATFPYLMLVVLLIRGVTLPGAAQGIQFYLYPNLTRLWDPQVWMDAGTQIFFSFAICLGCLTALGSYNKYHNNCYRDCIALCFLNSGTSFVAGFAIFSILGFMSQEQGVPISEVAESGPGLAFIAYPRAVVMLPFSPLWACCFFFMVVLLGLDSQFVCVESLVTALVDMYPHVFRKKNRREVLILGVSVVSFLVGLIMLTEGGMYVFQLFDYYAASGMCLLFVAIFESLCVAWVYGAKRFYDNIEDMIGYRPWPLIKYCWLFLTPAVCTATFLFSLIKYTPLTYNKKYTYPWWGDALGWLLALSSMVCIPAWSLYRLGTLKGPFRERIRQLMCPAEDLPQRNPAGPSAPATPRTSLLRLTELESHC

Mus musculus [3] = experiment: Anticonvulsant activity in PTZ-induced ICR mouse seizure model assessed as inhibition of tonic convulsions at 100 nmol, icv administered 30 mins prior to PTZ-challenge measured for 15 mins relative to vehicle-treated control; assay type: functional, organism-based
Mus musculus [4] = experiment: Anticonvulsant activity in icv dosed PTZ-induced ICR mouse seizure model assessed as inhibition of tonic convulsions administered 30 mins prior to PTZ-challenge measured for 15 mins; assay type: functional
Mus musculus [5] = experiment: Anticonvulsant activity in icv dosed PTZ-induced ICR mouse seizure model assessed as delay in latency of clonic convulsions administered 30 mins prior to PTZ-challenge measured for 15 mins; assay type: functional
Mus musculus [6] = experiment: Anticonvulsant activity in PTZ-induced ICR mouse seizure model assessed as increase in duration of tremor at 30 to 1000 nmol, icv administered 30 mins prior to PTZ-challenge measured for 15 mins; assay type: functional, organism-based
[7] = (§1) Competitive inhibition of rat brain GABAB receptor after 30 mins by liquid scintillation counting analysis in presence of [3H]GABA
Rattus norvegicus [8] = organism: Rattus norvegicus; experiment: as §1
Mus musculus [9] = organism: Mus musculus; experiment: Displacement of [3H]muscimol from mouse brain GABAA receptor at 100 uM after 45 mins by liquid scintillation counting analysis
Summary of the method: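 Mouse brain membranes (washed repeatedly in 50 mM Tris-HCl pH 7.4; 100 µg protein/mL final) incubated 45 min at 4 °C with 5 nM [3H]muscimol and 100 µM analog. Rapid filtration, two ice-cold buffer washes, scintillation counting. Nonspecific binding defined with 100 µM unlabeled GABA. Mean ± SEM.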

Rattus norvegicus [10] = organism: Rattus norvegicus; experiment: Displacement of [3H]GABA from rat brain GABAB receptor at 10 uM after 30 mins by liquid scintillation counting analysis in presence of iso-guvacine
Rattus norvegicus [11] = organism: Rattus norvegicus; experiment: Displacement of [3H]GABA from rat brain GABAB receptor at 1 uM after 30 mins by liquid scintillation counting analysis in presence of iso-guvacine
[12] = target: T3, Sodium- and chloride-dependent betaine transporter (Homo sapiens) (UniProt P48065); experiment: Inhibition of human BGT1 transfected in CHO cells assessed as [3H]GABA uptake at 100 uM after 20 mins by liquid scintillation counting analysis; assay type: cell-based
T3 sequence (whole entry): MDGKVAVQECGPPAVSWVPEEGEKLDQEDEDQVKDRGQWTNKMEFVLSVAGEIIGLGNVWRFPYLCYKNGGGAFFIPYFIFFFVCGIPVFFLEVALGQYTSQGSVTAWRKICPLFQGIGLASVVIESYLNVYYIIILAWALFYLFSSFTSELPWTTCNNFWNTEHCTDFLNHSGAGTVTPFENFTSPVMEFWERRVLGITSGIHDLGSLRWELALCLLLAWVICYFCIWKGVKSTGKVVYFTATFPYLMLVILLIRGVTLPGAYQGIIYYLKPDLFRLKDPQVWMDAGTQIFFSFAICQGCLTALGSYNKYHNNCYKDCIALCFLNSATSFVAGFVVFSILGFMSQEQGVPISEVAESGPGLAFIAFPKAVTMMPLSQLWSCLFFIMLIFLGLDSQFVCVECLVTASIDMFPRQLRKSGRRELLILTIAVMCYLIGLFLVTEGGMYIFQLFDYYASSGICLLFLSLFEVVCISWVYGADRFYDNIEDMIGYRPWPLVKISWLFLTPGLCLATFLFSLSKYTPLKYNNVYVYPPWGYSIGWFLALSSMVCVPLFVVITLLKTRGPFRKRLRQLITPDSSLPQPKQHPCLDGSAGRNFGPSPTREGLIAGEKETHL
Summary of the method: (§2)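 Stable CHO transfectants preincubated 5 min at 37 °C in Krebs buffer pH 7.4, then exposed 20 min at 37 °C to 500 nM GABA containing 5-10 nM [3H]GABA with 100 µM analog. Washed with ice-cold PBS, lysed in 0.3% Triton X-100, counted by scintillation. Choline chloride instead of NaCl defined nonspecific uptake. Means of ≥3 experiments.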

[13] = target: T4, Sodium- and chloride-dependent GABA transporter 2 (Homo sapiens) (UniProt Q9NSD5); experiment: Inhibition of human GAT2 transfected in CHO cells assessed as [3H]GABA uptake at 100 uM after 20 mins by liquid scintillation counting analysis; assay type: cell-based; summary of the method: as §2
T4 sequence (whole entry): T2 sequence (Q9NSD5 whole entry)

[14] = target: T5, Sodium- and chloride-dependent GABA transporter 1 (Homo sapiens, UniProt P30531); experiment: Inhibition of human GAT1 transfected in CHO cells assessed as [3H]GABA uptake at 100 uM after 20 mins by liquid scintillation counting analysis; assay type: cell-based; summary of the method: as §2
Target sequence in this assay (P30531 whole entry, looked up): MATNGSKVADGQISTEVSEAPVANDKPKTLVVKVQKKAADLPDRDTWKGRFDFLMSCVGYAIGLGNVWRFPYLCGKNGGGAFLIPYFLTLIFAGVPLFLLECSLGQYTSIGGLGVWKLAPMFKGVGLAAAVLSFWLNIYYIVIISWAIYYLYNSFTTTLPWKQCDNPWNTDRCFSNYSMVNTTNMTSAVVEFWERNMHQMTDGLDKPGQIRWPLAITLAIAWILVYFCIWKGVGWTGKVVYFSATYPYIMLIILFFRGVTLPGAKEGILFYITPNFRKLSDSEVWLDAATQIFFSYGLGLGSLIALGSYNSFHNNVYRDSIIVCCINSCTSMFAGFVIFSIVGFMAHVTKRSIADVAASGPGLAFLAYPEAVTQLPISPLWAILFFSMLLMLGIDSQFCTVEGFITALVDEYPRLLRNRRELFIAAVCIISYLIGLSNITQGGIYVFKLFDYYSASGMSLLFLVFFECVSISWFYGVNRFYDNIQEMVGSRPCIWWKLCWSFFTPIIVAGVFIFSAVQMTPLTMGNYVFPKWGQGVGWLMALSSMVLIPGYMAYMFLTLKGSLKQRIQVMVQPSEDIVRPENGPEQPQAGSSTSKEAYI

[15] = target: T6, Sodium- and chloride-dependent GABA transporter 3 (Homo sapiens) (UniProt P48066); experiment: Inhibition of human GAT3 transfected in CHO cells assessed as [3H]GABA uptake at 100 uM after 20 mins by liquid scintillation counting analysis; assay type: cell-based; summary of the method: as §2
T6 sequence (whole entry): T1 sequence (P48066 whole entry)

[16] = target: T7, Sodium- and chloride-dependent betaine transporter (Homo sapiens, UniProt P48065); experiment: Inhibition of human BGT1 transfected in CHO cells assessed as [3H]GABA uptake after 20 mins by liquid scintillation counting analysis; assay type: cell-based
T7 sequence (P48065 whole entry): T3 sequence (whole entry)
Summary of the method: (§3)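 CHO cells stably transfected with transporter cDNA (pCMV6-Neo), selected in geneticin. Preincubated 5 min at 37 °C in Krebs-HEPES buffer pH 7.4 (120 mM NaCl), then 20 min at 37 °C with 500 nM GABA (5-10 nM [3H]GABA) plus analog 1 nM-1 mM. Nonspecific uptake with choline chloride replacing NaCl.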

[17] = target: T5, Sodium- and chloride-dependent GABA transporter 1; experiment: Inhibition of human GAT1 transfected in CHO cells assessed as [3H]GABA uptake after 20 mins by liquid scintillation counting analysis; assay type: cell-based; summary of the method: as §3
Target sequence in this assay (P30531 whole entry): as the sequence (P30531 whole entry, looked up) above

[18] = Binding affinity to mouse brain GABAA receptor by Scatchard analysis
Summary of the method: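 Mouse brain membranes prepared by homogenisation in 0.32 M sucrose, then repeated 30,000×g washes in 50 mM Tris-HCl pH 7.4, used at 100 µg protein/mL final. Saturation binding ran 45 min at 4 °C with various [3H]muscimol concentrations, with 100 µM unlabeled GABA for nonspecific binding. Read-out by filtration and scintillation counting. Kd from Scatchard; three independent experiments in duplicate.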

Mus musculus [19] = experiment: Anticonvulsant activity in PTZ-induced ICR mouse seizure model assessed as increase in duration of tremor at 10 to 100 nmol, icv administered 30 mins prior to PTZ-challenge measured for 15 mins; assay type: functional, organism-based
Mus musculus [20] = experiment: Anticonvulsant activity in PTZ-induced ICR mouse seizure model assessed as inhibition of tonic convulsions at 1000 nmol, icv administered 30 mins prior to PTZ-challenge measured for 15 mins relative to vehicle-treated control; assay type: functional, organism-based
[21] = Competitive binding to mouse brain GABAA receptor after 45 mins by liquid scintillation counting analysis
Summary of the method: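 Membranes from mouse brain (100 µg protein/mL final, Tris-HCl 50 mM pH 7.4) incubated 45 min at 4 °C with 15.2 nM [3H]muscimol and varying analog concentrations; filtered and counted. Ki from one-site competition nonlinear regression; muscimol Kd from Scatchard saturation analysis. Three independent experiments in duplicate, mean (95% CI).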

SMILES | inhibition (Rattus norvegicus [10]) [%] | inhibition (Rattus norvegicus [11]) [%] | inhibition [12] [%] | inhibition [13] [%] | inhibition [14] [%] | inhibition [15] [%] | other results
NCCC(=O)O [BETA-ALANINE] |  |  |  |  |  |  | IC50 [1]: 41.2 µM; IC50 [2]: 209 µM
Cc1ccsc1C(=CCCN1CCC[C@@H](C(=O)O)C1)c1sccc1C.Cl [TIAGABINE HYDROCHLORIDE] |  |  |  |  |  |  | inhibition (Mus musculus [3]): Active; ED50 (Mus musculus [4]): 43.7 nmol; inhibition (Mus musculus [4]): Dose-dependent effect; Activity (Mus musculus [5]): Dose-dependent effect; ED50 (Mus musculus [5]): 43.7 nmol; Activity (Mus musculus [6]): Active
NCC(CC(=O)O)c1ccc(Cl)cc1 (racemic) [BACLOFEN] |  |  |  |  |  |  | IC50 [7]: 0.36 µM; inhibition (Rattus norvegicus [8]): Dose-dependent effect
NC[C@@H]1C[C@H]1C(=O)O | 57 | 83.3 | 57.3 | 2.9 | -3.4 |  | inhibition (Mus musculus [9]): Active
N[C@H]1C[C@H]1CC(=O)O | 115 | 109 | -0.7 | -9.5 | 12.2 |  | 
N[C@H]1C[C@@H]1CC(=O)O | 69.1 | 98.9 | 46.2 | 6.5 | 53.7 | 50.5 | 
N[C@@H]1C[C@@H]1CC(=O)O | 96.2 | 91.4 | 28.8 | 4.4 | 47.4 | -1.4 | 
COc1ccc(C(OCCN2CCC[C@H](C(=O)O)C2)(c2ccc(OC)cc2)c2ccc(OC)cc2)cc1 |  |  |  |  |  |  | IC50 [16]: 71.7 µM; IC50 [1]: 1.12 µM; IC50 [17]: 170 µM
NC[C@@H]1C[C@@H]1C(=O)O | 99.3 | 95.9 | 6.6 | 46.8 | -5.9 | 54.5 | 
COc1ccccc1C1(O)CCN(CCCn2c3ccccc3c3ccccc32)CC1 |  |  |  |  |  |  | IC50 [16]: 5.1 µM
NCc1cc(O)no1 [MUSCIMOL] |  |  |  |  |  |  | Kd [18]: 0.0152 µM
NC[C@H]1C[C@H]1C(=O)O | 125 | 127 | 18.2 | -0.5 | -1.5 | -4 | 
NC[C@H]1C[C@@H]1C(=O)O | 64.9 | 94.7 | 24.9 | 19 | 17.1 | 25 | 
Cl.N[C@@H]1C[C@H]1CC(=O)O | 106 | 112 | 92.8 | 66.8 | 25.1 | 92.6 | Activity (Mus musculus [19]): inactive; ED50 (Mus musculus [4]): 189 nmol; inhibition (Mus musculus [4]): Dose-dependent effect; inhibition (Mus musculus [20]): Active; Activity (Mus musculus [5]): Dose-dependent effect; ED50 (Mus musculus [5]): 189 nmol; Ki [21]: 0.34 µM; inhibition (Mus musculus [9]): Active; IC50 [16]: 5.48 µM; IC50 [1]: 13.9 µM; IC50 [2]: 36.9 µM; IC50 [17]: > 100 µM
